The text below walks through data of ChEMBL document CHEMBL1150427, “Hybrids of 1-deoxynojirimycin and aryl-1,2,3-triazoles and biological studies related to angiogenesis” (Bioorg Med Chem, 2008).

Activity calls are given as the source filed them. No cut-off for these calls is given here.

A short description of data set [1]: Cell cycle arrest in BAEC assessed as accumulation at S phase at 200 uM after 24 hrs by flow cytometer relative to control. In kind it is functional, cell-based. The settings on record: Bos taurus. Summed up: (§1)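 BAECs were seeded overnight in RPMI 1640 with 10% FBS, then exposed to compound for 24 h with a DMSO control. Cells were trypsinised, washed in DPBS and fixed in 70% ethanol at −20 °C for at least 2 h. They were treated with 200 µg/ml RNase A at 25 °C for 30 min, then stained with 50 µg/ml propidium iodide at 4 °C for 30 min. DNA content of 10,000 nuclei was read by flow cytometry, and G0/G1, S and G2/M percentages were derived. Each experiment was run at least twice.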
Background: A flow cytometer gives signals particle by particle.

Data set [2] can be described thus: (§2) Inhibition of Bacillus stearothermophilus alpha glucosidase. More on the design: species or system Geobacillus stearothermophilus.
The test system of data set [3] is BAEC. Kind of data set: Decrease in FITC-labeled phytohemagglutininin-L binding to BAEC at 50 uM after 24 hrs by flow cytometer. It counts as functional, cell-based. The settings on record: Bos taurus. Summed up:
(§3)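 Cultured BAECs were exposed to compound (50 µM) for 24 h, harvested and washed in DPBS. About 5×10⁵ cells were incubated in DPBS/1% BSA with 2 µg/mL FITC-labelled Con A or L-PHA for 1 h at 4 °C, washed twice, and fluorescence histograms were recorded by FACS. Each experiment was done at least twice.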

Data set [4] has as its system BAEC. Kind of data set: Inhibition of ERK1/2 levels in BAEC at 100 uM after 24 hrs by Western blot. It counts as functional, cell-based. The settings on record: Bos taurus. Summed up:
(§4)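 BAECs were treated at 0, 100 or 200 µM for 24 h, then lysed in RIPA buffer with protease inhibitors. Protein was quantified by micro-BCA. Lysates were separated by SDS–PAGE and transferred to PVDF, then probed overnight at 4 °C with antibodies to cyclin D1, ERK, phospho-ERK and β-actin (loading control). Detection used HRP secondaries and ECL. Experiments were repeated at least twice.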

Data set [5] deals with BAEC. Kind of data set: Inhibition of angiogenesis in BAEC assessed as inhibition of endothelial tube formation at 0.2 mM after 24 hrs. In kind it is functional. The settings on record: Bos taurus. Summed up: (§5)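 BAECs were pretreated with compound for 24 h, then resuspended at 3×10⁴ cells/0.1 ml in RPMI 1640 with 10 ng/ml bFGF plus compound; controls received bFGF alone. Cells were layered on polymerised growth-factor-reduced Matrigel and incubated for 8 h at 37 °C in 5% CO₂. Tubes were counted by light microscopy in at least five fields and averaged. Each compound was tested at least twice.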

For data set [6], the species on record is Bos taurus. Kind of data set: Inhibition of ERK1/2 phosphorylation in BAEC at 200 uM after 24 hrs by Western blot. In outline: as §4
On the technique in general: A western blot detects proteins with antibodies after separation by electrophoresis.

For data set [7], the system named is BAEC. Kind of data set: Inhibition of cyclin D1 expression in BAEC at 100 uM after 24 hrs by Western blot. It counts as functional, cell-based. The settings on record: Bos taurus. Summed up: as §4
Data set [8] can be described thus: Cell cycle arrest in BAEC assessed as accumulation at G0/G1 phase at 200 uM after 24 hrs by flow cytometer relative to control. In kind it is functional, cell-based. As to conditions: Bos taurus. In outline:
as §1

The species entered for data set [9] is Bos taurus. The data set can be described thus: Inhibition of ERK1/2 phosphorylation in BAEC at 100 uM after 24 hrs by Western blot. In outline: as §4
Data set [10] deals with BAEC. The data set can be described thus: Inhibition of cyclin D1 expression in BAEC at 200 uM after 24 hrs by Western blot. It counts as functional, cell-based. The settings on record: Bos taurus. In outline:
as §4

Data set [11] relates to BAEC. Kind of data set: Inhibition of angiogenesis in BAEC assessed as inhibition of endothelial tube formation at 0.1 mM after 24 hrs. The settings on record: Bos taurus. In kind it is functional. In outline: as §5
Data set [12] in a line: Cell cycle arrest in BAEC assessed as accumulation at G2/M phase at 200 uM after 24 hrs by flow cytometer relative to control. It counts as functional, cell-based. The settings on record: Bos taurus. Summed up: as §1
The subject of data set [13] is BAEC. The data set can be described thus: Increase in FITC-labeled concanavalin A binding to BAEC at 50 uM after 24 hrs by flow cytometer. In kind it is functional. As to conditions: Bos taurus. Summed up:
as §3

Data set [14] deals with BAEC. The data set can be described thus: Inhibition of stress fiber assembly in BAEC by fluorescence staining with FITC phalloidin. It counts as functional, cell-based. The settings on record: Bos taurus. Summed up: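 BAECs were grown overnight on glass coverslips, then exposed to compound for 24 h. Cells were fixed in 4% paraformaldehyde, permeabilised with 0.1% Triton X-100 and blocked with 1% BSA. F-actin was stained with FITC-phalloidin (2 µg/ml, 30 min) and imaged by confocal microscopy at 40× oil. Experiments were repeated at least twice.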

Data set [15] concerns BAEC. Kind of data set: Inhibition of ERK1/2 levels in BAEC at 200 uM after 24 hrs by Western blot. It counts as functional, cell-based. As to conditions: Bos taurus. Summed up:
as §4

The test system of data set [16] is BAEC. Kind of data set: Effect on cell cycle of BAEC assessed as induction of G1 phase arrest at 200 uM after 24 hrs by flow cytometer relative to control. In kind it is functional, cell-based. The settings on record: Bos taurus. In outline:
as §1

The nature of data set [17]: Growth inhibition of BAEC after 48 hrs by MTT assay. Details: species or system Bos taurus. As to conditions: cattle. Summed up: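 BAECs (3×10³ per well) were seeded overnight in RPMI 1640 with 10% FBS, then given compounds at 10⁻⁶–10⁻³ M for 48 h. MTT was added to a final 0.5 mg/mL for 3 h at 37 °C. Formazan was dissolved in DMSO and read at 570 nm. Samples were run in quadruplicate, with at least two independent experiments.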
(In general: Formazan colour is commonly taken as a measure of viable cells.)

The subject of data set [18] is Geobacillus stearothermophilus. The description is as §2.

For `OC[C@@H]1[C@@H](O)[C@H](O)[C@@H](O)CN1CCCCCCCCOc1cccc(-c2cnn[nH]2)c1`, the Activity amounted to 3.9% in data set [1], 87.6% in data set [8] and 6.2% in [12]. The compound also returned an IC50 in [2] of 1150 nM. For the same compound, the result with BAEC [3], in the data set with BAEC [4], in the data set filed under Bos taurus [6], in the data set listed under Bos taurus [9], in the data set on BAEC [11] and in the data set with BAEC [15] was inactive. Further, the result in the data set with BAEC [5], in the data set with BAEC [7], in the data set on BAEC [10], with BAEC [13], in the data set with BAEC [14] and in the data set with BAEC [16] was Active.

`OC[C@@H]1[C@@H](O)[C@H](O)[C@@H](O)CN1CCCCOc1cccc(-c2cnn[nH]2)c1` displayed an IC50 in data set [2] of 6070 nM. Moreover, the result with BAEC [3] and in the data set on BAEC [5] was inactive. Further, the result in the data set on BAEC [13] was Active.

In [2], `OC[C@H]1NC[C@H](O)[C@@H](O)[C@@H]1O` [DUVOGLUSTAT] yielded a half-maximal inhibitory concentration (IC50) of 1670 nM. Moreover, the outcome in the data set with BAEC [3] and in the data set on BAEC [5] was inactive. Moreover, the Activity result in [17] is given as “Not Active”. Further, the outcome in the data set on BAEC [13] was Active.

Regarding `COc1cccc(-c2cnn[nH]2)c1`, the outcome (in [18]; with BAEC [5]) was inactive.

Compound `OC[C@@H]1[C@@H](O)[C@H](O)[C@@H](O)CN1CCCCCCOc1cccc(-c2cnn[nH]2)c1` had an IC50 in data set [2] of 2410 nM. For the same compound, the outcome in the data set with BAEC [3] and in the data set with BAEC [5] was inactive. For the same compound, the result with BAEC [13] was Active.

A word on the IC50: it is the concentration that inhibits the measured activity by half.
